Where two headings read alike, the source gives them in different places.
Tests used:
CYP3A4 mRNA = assay type: in vitro ADME, human; conditions: for Emax for induction of CYP3A4 mRNA levels: 10 to 30 μM BI 425809
human hepatocytes = assay: Cell viability of hepatocytes in the induction assay; assay type: cell-based; conditions: hepatocytes from any donor; BI 425809 up to 30 μM
P-gp = P-gp (Homo sapiens, UniProt P08183); assay type: in vitro ADME
How it was run: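 Bidirectional Caco-2 monolayer transport in HBSS with 15 mM HEPES, pH 7.4, after 30 min equilibration. [³H]digoxin (1 μM) went in the donor side, and test compound (1–100 μM) or zosuquidar (1 μM) on both sides. After 30 min preincubation, sampling ran to 90 min and was read by scintillation counting. Papp gave the B-to-A/A-to-B efflux ratio, and IC50 with slope factor came from nonlinear regression of efflux ratio against inhibitor concentration.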

CYP3A4 [1] = assay: Basic induction model; parameters: species or system human
Unbound plasma fraction = assay type: in vitro ADME; conditions: derived from other preclinical studies (data not shown)
[2] = assay type: in vivo, human; conditions: once-daily BI 425809 25 mg; midazolam exposure
[3] = Attainment of BI 425809 steady state; assay type: in vivo, human
Safety and tolerability = assay type: in vivo, human; conditions: this study, healthy male participants
How it was run: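 Phase I open-label, single-sequence crossover in healthy men. No specific safety endpoints were set. Counts of participants with treatment-emergent AEs (drug-related, serious, special interest, other significant), including clinically relevant physical and neurological examination findings, were analysed in the treated set. End-of-trial visit was 11–16 days after the last test compound dose.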

CYP3A4 [4] = conditions: for Emax for induction of CYP3A4 activity: BI 425809 10 to 30 μM, 48 hours
[5] = cited from earlier work
CYP3A4 [6] = assay: in vitro; conditions: human, Emax for induction of CYP3A4 activity, % of positive control effect
CYP2B6 = target: T1, CYP2B6 (Homo sapiens, UniProt P20813); assay: Reversible CYP inhibition in human liver microsomes, bupropion substrate
T1 sequence (P20813 1-491): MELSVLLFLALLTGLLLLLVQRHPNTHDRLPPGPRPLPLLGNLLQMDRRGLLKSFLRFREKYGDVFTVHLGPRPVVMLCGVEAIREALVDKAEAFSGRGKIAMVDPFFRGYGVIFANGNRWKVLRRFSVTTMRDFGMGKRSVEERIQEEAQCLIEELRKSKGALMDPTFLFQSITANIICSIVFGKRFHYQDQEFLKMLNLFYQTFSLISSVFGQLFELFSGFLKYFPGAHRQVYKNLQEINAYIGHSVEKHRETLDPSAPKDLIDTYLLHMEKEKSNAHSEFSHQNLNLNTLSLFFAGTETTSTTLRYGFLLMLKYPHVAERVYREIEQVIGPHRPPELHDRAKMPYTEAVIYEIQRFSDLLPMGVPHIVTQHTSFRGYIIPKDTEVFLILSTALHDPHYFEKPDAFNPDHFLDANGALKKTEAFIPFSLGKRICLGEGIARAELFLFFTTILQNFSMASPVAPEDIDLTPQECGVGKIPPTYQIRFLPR

CYP1A2 = target: T2, CYP1A2 (Homo sapiens, UniProt P05177); assay: Reversible CYP inhibition in human liver microsomes, phenacetin substrate
T2 sequence (P05177 1-516): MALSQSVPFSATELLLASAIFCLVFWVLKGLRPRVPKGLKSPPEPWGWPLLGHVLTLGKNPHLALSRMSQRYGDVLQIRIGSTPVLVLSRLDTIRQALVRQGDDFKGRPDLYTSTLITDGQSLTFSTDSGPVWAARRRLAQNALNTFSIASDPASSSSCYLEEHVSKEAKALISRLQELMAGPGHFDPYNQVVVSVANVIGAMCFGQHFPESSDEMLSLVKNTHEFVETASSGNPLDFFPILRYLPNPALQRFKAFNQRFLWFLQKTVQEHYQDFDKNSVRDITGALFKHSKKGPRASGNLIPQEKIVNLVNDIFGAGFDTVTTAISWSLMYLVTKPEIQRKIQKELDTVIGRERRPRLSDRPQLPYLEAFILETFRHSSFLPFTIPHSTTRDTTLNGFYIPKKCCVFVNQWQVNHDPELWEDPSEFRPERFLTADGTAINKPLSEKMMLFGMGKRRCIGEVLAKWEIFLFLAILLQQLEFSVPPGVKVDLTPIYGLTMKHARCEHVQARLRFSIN

CYP2C9 = CYP2C9 (Homo sapiens, UniProt P11712); assay: Reversible CYP inhibition in human liver microsomes, diclofenac substrate
CYP2C8 = target: T3, CYP2C8 (Homo sapiens, UniProt P10632); assay: Reversible CYP inhibition in human liver microsomes, amodiaquine substrate
T3 sequence (P10632 1-490): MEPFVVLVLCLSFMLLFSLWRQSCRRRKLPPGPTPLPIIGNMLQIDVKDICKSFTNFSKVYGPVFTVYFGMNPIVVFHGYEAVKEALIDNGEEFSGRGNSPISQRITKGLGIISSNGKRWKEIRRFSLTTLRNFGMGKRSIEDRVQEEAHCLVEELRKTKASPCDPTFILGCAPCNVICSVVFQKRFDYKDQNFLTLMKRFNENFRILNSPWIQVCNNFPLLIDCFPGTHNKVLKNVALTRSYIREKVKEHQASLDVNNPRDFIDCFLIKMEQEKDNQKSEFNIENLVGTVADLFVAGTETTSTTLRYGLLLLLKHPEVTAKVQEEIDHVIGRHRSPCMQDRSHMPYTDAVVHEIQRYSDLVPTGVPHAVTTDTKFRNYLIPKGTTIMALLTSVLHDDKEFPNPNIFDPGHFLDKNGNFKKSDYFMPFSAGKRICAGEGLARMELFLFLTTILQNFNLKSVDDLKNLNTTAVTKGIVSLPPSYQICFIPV

CYP2C19 = CYP2C19 (Homo sapiens, UniProt P33261); assay: Reversible CYP inhibition in human liver microsomes, S-mephenytoin substrate
CYP2D6 = CYP2D6 (Homo sapiens, UniProt P10635); assay: Reversible CYP inhibition in human liver microsomes, dextromethorphan substrate
CYP3A4/5 = conditions: human, human liver microsomes

P-gp, sequence (P08183 whole entry): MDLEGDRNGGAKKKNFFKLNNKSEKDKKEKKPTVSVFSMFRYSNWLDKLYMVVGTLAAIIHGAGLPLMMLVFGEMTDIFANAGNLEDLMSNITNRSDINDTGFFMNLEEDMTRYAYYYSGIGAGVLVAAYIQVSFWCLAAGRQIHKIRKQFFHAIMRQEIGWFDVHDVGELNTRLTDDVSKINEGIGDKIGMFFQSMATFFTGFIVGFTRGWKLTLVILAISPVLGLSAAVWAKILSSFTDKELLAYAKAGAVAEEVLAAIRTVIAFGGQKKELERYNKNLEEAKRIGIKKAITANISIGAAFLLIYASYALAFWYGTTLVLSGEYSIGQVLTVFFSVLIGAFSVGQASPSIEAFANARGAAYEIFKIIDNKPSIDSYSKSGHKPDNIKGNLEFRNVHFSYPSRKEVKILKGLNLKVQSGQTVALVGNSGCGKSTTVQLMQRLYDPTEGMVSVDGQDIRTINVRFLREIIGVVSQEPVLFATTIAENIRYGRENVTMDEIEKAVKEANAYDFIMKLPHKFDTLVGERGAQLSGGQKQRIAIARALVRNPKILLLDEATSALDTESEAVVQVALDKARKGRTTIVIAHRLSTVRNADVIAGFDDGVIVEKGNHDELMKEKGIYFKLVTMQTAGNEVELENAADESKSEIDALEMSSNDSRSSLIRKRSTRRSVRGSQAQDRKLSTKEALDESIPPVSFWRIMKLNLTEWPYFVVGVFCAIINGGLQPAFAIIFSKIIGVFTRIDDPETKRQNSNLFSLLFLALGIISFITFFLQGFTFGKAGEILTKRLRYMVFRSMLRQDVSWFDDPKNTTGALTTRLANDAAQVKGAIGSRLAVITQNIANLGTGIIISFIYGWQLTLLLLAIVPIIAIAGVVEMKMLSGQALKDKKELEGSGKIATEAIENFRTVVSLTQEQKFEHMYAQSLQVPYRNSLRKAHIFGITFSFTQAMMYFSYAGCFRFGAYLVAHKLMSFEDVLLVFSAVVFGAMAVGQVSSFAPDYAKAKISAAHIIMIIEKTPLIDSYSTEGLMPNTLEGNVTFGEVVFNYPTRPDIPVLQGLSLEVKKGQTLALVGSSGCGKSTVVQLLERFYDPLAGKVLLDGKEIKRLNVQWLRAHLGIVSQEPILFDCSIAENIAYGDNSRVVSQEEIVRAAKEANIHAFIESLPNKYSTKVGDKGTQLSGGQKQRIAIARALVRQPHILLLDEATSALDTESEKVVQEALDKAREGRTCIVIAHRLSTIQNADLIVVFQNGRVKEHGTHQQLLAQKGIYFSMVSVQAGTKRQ
CYP2D6, sequence (P10635 whole entry): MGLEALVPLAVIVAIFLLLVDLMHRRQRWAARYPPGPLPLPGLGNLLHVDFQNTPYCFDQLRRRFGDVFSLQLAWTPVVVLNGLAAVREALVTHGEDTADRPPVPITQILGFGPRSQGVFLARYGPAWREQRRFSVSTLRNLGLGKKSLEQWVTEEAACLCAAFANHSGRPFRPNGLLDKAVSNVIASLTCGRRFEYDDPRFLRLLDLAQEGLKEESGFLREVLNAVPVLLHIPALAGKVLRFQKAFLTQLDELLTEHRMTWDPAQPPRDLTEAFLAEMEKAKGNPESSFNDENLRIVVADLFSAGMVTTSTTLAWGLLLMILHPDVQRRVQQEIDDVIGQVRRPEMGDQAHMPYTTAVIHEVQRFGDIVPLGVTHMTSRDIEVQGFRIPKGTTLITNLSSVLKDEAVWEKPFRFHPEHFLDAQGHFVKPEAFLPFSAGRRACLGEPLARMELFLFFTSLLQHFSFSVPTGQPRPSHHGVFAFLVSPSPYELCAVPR
CYP2C9, sequence (P11712 whole entry): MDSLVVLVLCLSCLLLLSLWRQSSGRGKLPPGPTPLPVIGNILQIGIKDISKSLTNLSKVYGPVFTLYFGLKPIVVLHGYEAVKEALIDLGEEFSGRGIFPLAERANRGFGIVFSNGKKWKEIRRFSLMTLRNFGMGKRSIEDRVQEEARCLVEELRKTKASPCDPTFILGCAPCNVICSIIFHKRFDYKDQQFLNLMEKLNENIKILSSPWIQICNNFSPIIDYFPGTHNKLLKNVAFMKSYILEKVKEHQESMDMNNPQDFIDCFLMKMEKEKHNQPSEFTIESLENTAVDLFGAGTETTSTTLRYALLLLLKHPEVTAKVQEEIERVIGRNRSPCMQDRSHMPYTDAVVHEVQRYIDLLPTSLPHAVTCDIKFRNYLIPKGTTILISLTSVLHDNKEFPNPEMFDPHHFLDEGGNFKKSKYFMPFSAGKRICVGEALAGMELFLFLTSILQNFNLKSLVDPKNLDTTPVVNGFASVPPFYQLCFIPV
CYP2C19, sequence (P33261 whole entry): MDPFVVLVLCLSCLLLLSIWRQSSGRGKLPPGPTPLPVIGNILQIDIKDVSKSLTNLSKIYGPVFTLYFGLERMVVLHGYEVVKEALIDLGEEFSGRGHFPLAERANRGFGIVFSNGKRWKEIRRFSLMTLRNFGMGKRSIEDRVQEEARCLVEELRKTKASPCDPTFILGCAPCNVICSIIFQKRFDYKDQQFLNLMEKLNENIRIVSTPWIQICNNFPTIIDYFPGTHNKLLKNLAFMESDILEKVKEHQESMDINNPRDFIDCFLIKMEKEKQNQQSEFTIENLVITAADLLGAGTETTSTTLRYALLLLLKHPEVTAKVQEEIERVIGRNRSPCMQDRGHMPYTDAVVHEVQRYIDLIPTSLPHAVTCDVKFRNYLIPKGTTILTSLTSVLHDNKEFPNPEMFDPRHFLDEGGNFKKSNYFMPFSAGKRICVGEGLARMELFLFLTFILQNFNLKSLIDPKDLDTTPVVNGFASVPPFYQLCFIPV

C[C@@H](Oc1ccc(S(C)(=O)=O)cc1C(=O)N1C[C@@H]2C[C@]2(c2cc(C(F)(F)F)on2)C1)C(F)(F)F [BI 425809]
Emax for induction of CYP3A4 mRNA levels (CYP3A4 mRNA; hepatocytes donor 1): 14 fold | Emax for induction of CYP3A4 mRNA levels (CYP3A4 mRNA; hepatocytes donor 2): 13 fold | Emax for induction of CYP3A4 mRNA levels (CYP3A4 mRNA; hepatocytes donor 3): 37 fold | induction of CYP3A4 mRNA levels (in words) (CYP3A4 mRNA; hepatocytes from donors 1, 2, and 3): concentration-dependent induction | EC50 at 48 h (CYP3A4 mRNA; human, sandwich-cultured primary human hepatocytes): 1.96 µM | Emax for induction of CYP3A4 (CYP3A4 mRNA; mRNA levels of all three donors fitted to 3-parameter sigmoidal model): 18.7 fold | cell viability relative to vehicle control (human hepatocytes): No decrease in cell viability | IC50 (P-gp): 14 µM | effect on P-gp-mediated transcellular transport of digoxin (in words) (P-gp; Caco-2 cell monolayer, zosuquidar 1 μM, BI 425809 1-100 μM): concentration-dependent inhibition | I2/IC50 ratio (P-gp; I2 = dose[mol]/250 mL): approximately 13 | R3 (change in hepatic metabolic clearance of a sensitive CYP3A4 substrate) (CYP3A4 [1]; basic model, 2020 FDA guidance, unbound plasma fraction 0.196): 0.12 | Imax,u, maximum unbound plasma concentration (CYP3A4 [1]; input of the basic induction model): approximately 121 nM | unbound plasma fraction (Unbound plasma fraction): 0.196 | CYP3A4 induction in vivo (in words) [2]: mild inducer of CYP3A4 in vivo | steady state reached by ([3]; BI 425809 25 mg once daily, Cpre on days 8, 9, 10): ≤ 8 days | adjusted gMean ratios of Cpre of the compared sampling time points ([3]; pairwise comparisons of days 8, 9, and 10 in period 2): ~100% | tolerability (Safety and tolerability): well tolerated | Emax for induction of CYP3A4 activity (CYP3A4 [4]; hepatocytes donor 1): 10 fold | Emax for induction of CYP3A4 activity (CYP3A4 [4]; hepatocytes donor 2): 3.4 fold | Emax for induction of CYP3A4 activity (CYP3A4 [4]; hepatocytes donor 3): 6.6 fold | induction of CYP3A4 activity (in words) (CYP3A4 [4]; human hepatocytes): Concentration-dependent induction | increase of cerebrospinal fluid glycine levels, average ([5]; doses of 10 mg and 25 mg, healthy volunteers): 50% | tolerability ([5]; once-daily oral administration up to 75 mg, Phase I studies): generally well tolerated | steady state reached after ([5]; previous study): 6 days | Emax (CYP3A4 [6]): 37% | IC50 (CYP2B6): > 100 µM | IC50 (CYP1A2): > 100 µM | IC50 (CYP2C9): 54.9 µM | IC50 (CYP2C8): > 100 µM | IC50 (CYP2C19): > 100 µM | IC50 (CYP2D6): > 100 µM | IC50 (CYP3A4/5): > 100 µM
